According to ChEMBL document CHEMBL4680120, “Novel anti-Alzheimer phenol-lipoyl hybrids: Synthesis, physico-chemical characterization, and biological evaluation” (Eur J Med Chem, 2020):
≈ marks a conversion by molar mass, not a printed value. Calls of active or inactive are those of the source. The calls are words filed in the database; no cut-off is given here.

How the values were obtained:
[1] = Solubility of compound in water by HPLC analysis; assay type: physicochemical
[2] = test system: SH-SY5Y; experiment: Neuroprotective activity against amyloid beta (1 to 42)-induced toxicity in human SH-SY5Y cells assessed as increase in cell viability at 1 to 250 mg/l measured after 48 hrs by LDH release assay; assay type: functional, cell-based; details: dose 1-250 mg/L
In short: (§1)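 SH-SY5Y cells grown in DMEM/F12 with 10% FBS and differentiated with retinoic acid (10 μM), seeded at 1×10^4 per well and cultured 24 h. Cells were given hybrids at 1–250 mg/L with or without Aβ1-42 (20 μM) for 48 h. MTT (5 mg/mL) added for 4 h at 37°C, DMSO solubilization, read at 570/630 nm. LDH read at 450 nm. Five independent experiments.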

[3] = test system: SH-SY5Y; experiment: Neuroprotective activity against amyloid beta (1 to 42)-induced toxicity in human SH-SY5Y cells assessed as increase in cell viability at 1 to 250 mg/l measured after 48 hrs by MTT assay; assay type: functional, cell-based; details: dose 1-250 mg/L; in short: as §1
[4] = Stability in simulated intestinal fluid at pH 6.8 assessed as relative difference measured after 15 mins in presence of pancreatin by HPLC analysis; assay type: ADME; details: simulated gi fluid, pH 6.8, 0.25 h
In short: (§2)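 Incubation in simulated gastric fluid (pH 1.2, pepsin) or simulated intestinal fluid (pH 6.8, pancreatin). Aliquots deproteinized with ice-cold acetonitrile, centrifuged at 4°C and 12000 rpm for 10 min, filtered, analyzed by HPLC. RD% = (Ci − Cf)/Ci × 100. Stable if RD < 5%. Means of three experiments.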

[5] = Stability in simulated intestinal fluid at pH 6.8 assessed as relative difference measured after 60 mins in presence of pancreatin by HPLC analysis; assay type: ADME; details: simulated gi fluid, pH 6.8, 1 h; in short: as §2
[6] = Stability in simulated intestinal fluid at pH 6.8 assessed as relative difference measured after 30 mins in presence of pancreatin by HPLC analysis; assay type: ADME; details: simulated gi fluid, pH 6.8, 0.5 h; in short: as §2
[7] = Stability in simulated gastric fluid at pH 1.2 assessed as relative difference measured after 30 mins in presence of pepsin by HPLC analysis; assay type: ADME; details: isolated protein, pH 1.2, 0.5 h; in short: as §2
[8] = Stability in human plasma assessed as observed rate constant by HPLC analysis; assay type: ADME, cell-free
In short: (§3)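 Compound stock added to human plasma pre-warmed to 37°C and diluted with 0.02 M phosphate buffer (pH 7.4) to 80% plasma. 100 μL samples taken over time, quenched with 200 μL cold acetonitrile, centrifuged, and supernatant analyzed by HPLC. t½ and kobs are means of three experiments.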

[9] = Stability in simulated gastric fluid at pH 1.2 assessed as relative difference measured after 15 mins in presence of pepsin by HPLC analysis; assay type: ADME; details: isolated protein, pH 1.2, 0.25 h; in short: as §2
[10] = Stability in simulated intestinal fluid at pH 6.8 assessed as relative difference measured after 120 mins in presence of pancreatin by HPLC analysis; assay type: ADME; details: simulated gi fluid, pH 6.8, 2 h; in short: as §2
[11] = Stability in simulated intestinal fluid at pH 6.8 assessed as relative difference measured after 180 mins in presence of pancreatin by HPLC analysis; assay type: ADME; details: simulated gi fluid, pH 6.8, 3 h; in short: as §2
[12] = Half life in human plasma by HPLC analysis; assay type: ADME, cell-free; in short: as §3
[13] = Stability in simulated gastric fluid at pH 1.2 assessed as relative difference measured after 60 mins in presence of pepsin by HPLC analysis; assay type: ADME; details: isolated protein, pH 1.2, 1 h; in short: as §2
[14] = test system: SH-SY5Y; experiment: Cytotoxicity against human SH-SY5Y cells assessed as reduction in cell viability at 1 to 250 mg/l measured after 48 hrs by MTT assay; assay type: cell-based; details: dose 1-250 mg/L; in short: as §1
[15] = Stability in simulated intestinal fluid at pH 6.8 assessed as hydrolysis measured immediately in presence of pancreatin by HPLC analysis; assay type: ADME; details: simulated gi fluid; in short: as §2
[16] = test system: Erythrocyte; experiment: Cytoprotective activity against H2O2-induced oxidative damage in human RBC assessed as increase in cell viability measured after 72 hrs by MTT assay; assay type: functional, cell-based
[17] = test system: SH-SY5Y; experiment: Neuroprotective activity against amyloid beta (1 to 42)-induced apoptosis in human SH-SY5Y cells assessed as necrotic cells at IC50 measured after 48 hrs by Annexin-V/Propidium iodide staining based flow cytometry (reference value: 6.99%); assay type: functional
[18] = test system: SH-SY5Y; experiment: Neuroprotective activity against amyloid beta (1 to 42)-induced apoptosis in human SH-SY5Y cells assessed as decrease in DNA fragmentation at IC50 measured after 48 hrs by Hoechst 33258 staining based fluorescence microscopic assay; assay type: functional, cell-based
In short: (§4)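 Differentiated SH-SY5Y cells, 4×10^4 per well, exposed 48 h to Aβ1-42 (20 μM) with or without hybrid. Fixed in 4% paraformaldehyde for 30 min, stained with Hoechst 33258 for 15 min. Nuclear chromatin condensation and DNA fragmentation scored by fluorescence microscopy at ×200.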

[19] = test system: SH-SY5Y; experiment: Neuroprotective activity against amyloid beta (1 to 42)-induced apoptosis in human SH-SY5Y cells assessed as late apoptotic cells at IC50 measured after 48 hrs by Annexin-V/Propidium iodide staining based flow cytometry (reference value: 33.72%); assay type: functional
[20] = test system: SH-SY5Y; experiment: Neuroprotective activity against amyloid beta (1 to 42)-induced apoptosis in human SH-SY5Y cells assessed as early apoptotic cells at IC50 measured after 48 hrs by Annexin-V/Propidium iodide staining based flow cytometry (reference value: 0.74%); assay type: functional
[21] = test system: Erythrocyte; experiment: Antioxidant activity in human RBC assessed as increase in total antioxidant capacity level up to 400 ug/ml measured after 72 hrs relative to control; assay type: functional; details: dose microg/ml <=400
[22] = test system: Erythrocyte; experiment: Cytoprotective activity against H2O2-induced oxidative damage in human RBC assessed as restoration of antioxidant activity measured after 72 hrs by TAC assay; assay type: functional, cell-based
[23] = test system: Erythrocyte; experiment: Cytoprotective activity against H2O2-induced oxidative damage in human RBC assessed as recovery of H2O2-induced cell death at 50 to 100 uM measured after 72 hrs by MTT assay relative to control; assay type: functional; details: dose 50-100 µM
[24] = test system: SH-SY5Y; experiment: Neuroprotective activity against amyloid beta (1 to 42)-induced apoptosis in human SH-SY5Y cells assessed as decrease in DNA condensation at IC50 measured after 48 hrs by Hoechst 33258 staining based fluorescence microscopic assay; assay type: functional, cell-based; in short: as §4
[25] = test system: Erythrocyte; experiment: Cytoprotective activity against H2O2-induced oxidative damage in human RBC assessed as recovery of H2O2-induced cell death at 50 to 100 uM measured after 72 hrs by LDH release assay relative to control; assay type: functional; details: dose 50-100 µM
In short: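 Heparinised human whole blood cultured in phytohemagglutinin-containing chromosome medium and co-incubated with hybrids and H2O2 at 37C for 72 h. LDH released into the culture medium was measured with a commercial kit. Triton X-100 served as positive control, with untreated cultures as reference. Cytoprotection was expressed as viability relative to control.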

[26] = test system: Erythrocyte; experiment: Cytoprotective activity against H2O2-induced oxidative damage in human RBC assessed as increase in cell viability measured after 72 hrs by LDH release assay; assay type: functional, cell-based
In short: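 Heparinized whole blood cultured with phytohemagglutinin. Cells were co-incubated with 50 or 100 μM hybrid and H2O2 (25 μM). Viability was read by MTT: lymphocytes at 2×10^5 per well, MTT 4 h at 37°C, formazan dissolved in DMSO, absorbance 570 nm. LDH release was measured on 100 μL medium with a commercial kit. Results are relative to untreated control.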

| Compound | solubility [1] | Activity [2] | Activity [3] | fold change (FC) [4] | fold change (FC) [5] | fold change (FC) [6] | fold change (FC) [7] | K [8] | fold change (FC) [9] | fold change (FC) [10] | fold change (FC) [11] | half-life [12] | fold change (FC) [13] | Activity [14] | also measured |
| --- | --- | --- | --- | --- | --- | --- | --- | --- | --- | --- | --- | --- | --- | --- | --- |
| O=C(CCCCC1CCSS1)NCCOCCOC(=O)Cc1ccc(O)c(O)c1 (stereo not drawn) | 2480 µg/mL (≈ 5600 µM) | Active | Active | 3.87% | 60.78% | 45.89% | 63.52% | 0.32 h⁻¹ | 45.21% | 89.78% | 100% | 2.16 h | 78.9% | Non-Toxic | – |
| COc1ccc(/C=C/C(=O)NCCCCNC(=O)CCCCC2CCSS2)cc1OC (stereo not drawn) | – | Active | Active | 3% | 11.79% | 3.64% | 8.23% | 0.019 h⁻¹ | 4.67% | 22.21% | 34.75% | 36.4 h | 22.16% | Non-Toxic | – |
| O=C(CCCCC1CCSS1)NCCCOC(=O)Cc1ccc(O)c(O)c1 (stereo not drawn) | 933 µg/mL (≈ 2260 µM) | Active | Active | – | – | – | 86.54% | 0.93 h⁻¹ | 72.4% | – | – | 0.75 h | 100% | Non-Toxic | Stabilty [15]: Unstable |
| O=C(CCCCC1CCSS1)NCCOC(=O)Cc1ccc(O)c(O)c1 (stereo not drawn) | 736 µg/mL (≈ 1840 µM) | Active | Active | 2.5% | 54.62% | 35.4% | 46.72% | 0.613 h⁻¹ | 12.34% | 70.45% | 100% | 1.13 h | 67.34% | Non-Toxic | – |
| O=C(CCCCC1CCSS1)NCCCCNC(=O)Cc1ccc(O)c(O)c1 (stereo not drawn) | 81 µg/mL (≈ 190 µM) | Active | Active | 1.5% | 42.7% | 20.44% | 37.63% | 0.479 h⁻¹ | 10.37% | 63% | 88.91% | 1.49 h | 57.89% | Non-Toxic | – |
| COc1cc(/C=C/C(=O)NCCNC(=O)CCCCC2CCSS2)ccc1O (stereo not drawn) | 23 µg/mL (≈ 54.2 µM) | Active | Active | 2.52% | 5.2% | 3.01% | 1.28% | 0.012 h⁻¹ | 0.25% | 4.15% | 4.8% | 57.4 h | 3.45% | Non-Toxic | – |
| COc1ccc(CC(=O)NCCCNC(=O)CCCCC2CCSS2)cc1OC (stereo not drawn) | 42 µg/mL (≈ 95.3 µM) | Active | Active | 0.45% | 0.9% | 0.73% | 1.89% | – | 2.9% | 1.32% | 2.09% | > 12 h | 4.03% | Non-Toxic | Activity [16]: Dose-dependent effect; Activity [17]: 1.66%; Activity [18]: Active; Activity [19]: 16.01%; Activity [20]: 3.51%; Activity [21]: 4.2%; Activity [22]: Dose-dependent effect; Activity [23]: 0.5%; Activity [24]: Active; Activity [25]: 0.4%; Activity [26]: Dose-dependent effect |
| O=C(CCCCC1CCSS1)NCCNC(=O)Cc1ccc(O)c(O)c1 (stereo not drawn) | 2690 µg/mL (≈ 6740 µM) | Active | Active | 1.89% | 4.02% | 2.17% | 0.99% | 0.031 h⁻¹ | 0.63% | 3.78% | 4.32% | 23.1 h | 2.74% | Non-Toxic | – |
| O=C1O[C@H]([C@@H](O)CO)C(O)=C1O [ASCORBIC ACID] | – | – | – | – | – | – | – | – | – | – | – | – | – | – | Activity [21]: 10.7% |
